ChEMBL document CHEMBL4808178 (J Med Chem, 2021)
≈ marks a conversion by molar mass, not a printed value. Calls of active or inactive are those of the source. The calls are words filed in the database; no cut-off is given here.

Key:
HCT-116 [1] = experiment: Induction of apoptosis in human HCT116 cells assessed as early apoptotic cells at 5 uM after 24 hrs by annexin V-FITC/propidium iodide staining based flow cytometry (reference value: 1%); assay type: functional
[2] = Half life in Sprague-Dawley rat at 25 mg/kg, po measured up to 48 hrs by LC-MS/MS analysis; assay type: ADME, organism-based; settings: in vivo
Method in brief: (§1)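 Overnight-fasted male SD rats (about 250−270 g), three per group, single oral 25 mg/kg; test compound suspended in 5% CMC-Na, control as sodium salt in phosphate buffer. Blood sampled 0.25–48 h, plasma by centrifugation, stored −40 °C, quantified by LC−MS/MS against plasma standard curve (3–3000 ng/mL) with internal standard; model-fitted PK parameters.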

[3] = Thermodynamic solubility of the compound in phosphate buffer at pH 6.8 after overnight incubation by shake flask method; assay type: physicochemical; settings: read-out: Therm_solubility
Method in brief: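 Shake-flask method: solid added to pH 6.8 phosphate buffer at nominal 2 mg/mL, sonicated 10 min, shaken overnight 800 rpm at room temperature; phases separated by centrifugation 5000 rpm 20 min before supernatant quantitation.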

[4] = target: T1, Ephrin type-A receptor 1 (Homo sapiens) (UniProt P21709); experiment: Inhibition of EPHA1 (unknown origin) assessed as residual activity at 1 uM relative to control
T1 sequence (whole entry): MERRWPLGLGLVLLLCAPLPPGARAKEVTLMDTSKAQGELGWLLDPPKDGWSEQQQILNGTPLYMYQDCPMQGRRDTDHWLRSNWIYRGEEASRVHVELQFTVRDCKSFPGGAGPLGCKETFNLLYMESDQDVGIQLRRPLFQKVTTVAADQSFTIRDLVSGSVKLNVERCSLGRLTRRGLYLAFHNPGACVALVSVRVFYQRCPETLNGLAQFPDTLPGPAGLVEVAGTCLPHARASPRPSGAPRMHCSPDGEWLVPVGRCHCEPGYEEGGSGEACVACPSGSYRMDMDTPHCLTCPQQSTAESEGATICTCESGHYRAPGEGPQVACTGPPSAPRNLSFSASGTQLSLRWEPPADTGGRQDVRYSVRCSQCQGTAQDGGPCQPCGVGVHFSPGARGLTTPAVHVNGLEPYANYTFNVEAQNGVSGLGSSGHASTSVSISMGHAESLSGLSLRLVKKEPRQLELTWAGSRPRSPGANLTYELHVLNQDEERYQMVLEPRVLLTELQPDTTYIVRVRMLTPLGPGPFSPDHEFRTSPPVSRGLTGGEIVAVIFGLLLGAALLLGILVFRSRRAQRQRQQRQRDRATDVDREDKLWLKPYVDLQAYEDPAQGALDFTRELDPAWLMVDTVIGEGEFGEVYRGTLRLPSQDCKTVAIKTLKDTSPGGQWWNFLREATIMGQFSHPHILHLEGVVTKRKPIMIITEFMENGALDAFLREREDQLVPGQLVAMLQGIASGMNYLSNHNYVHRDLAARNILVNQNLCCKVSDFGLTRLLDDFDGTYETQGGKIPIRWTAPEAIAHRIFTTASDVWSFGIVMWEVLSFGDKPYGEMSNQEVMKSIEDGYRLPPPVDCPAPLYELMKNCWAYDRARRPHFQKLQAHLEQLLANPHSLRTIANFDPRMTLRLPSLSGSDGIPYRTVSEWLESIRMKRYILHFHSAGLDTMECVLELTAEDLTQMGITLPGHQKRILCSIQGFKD
Method in brief: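 Single-concentration screen at 1 μmol/L against a panel of 208 kinases, run as a commercial service; activity expressed relative to control.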

HCT-116 [5] = experiment: Antitumor activity against human HCT116 cells xenografted in BALB/c athymic nude mouse assessed as tumor growth inhibition at 90 mg/kg, po administered twice daily for 4 weeks and measured every 3 days; assay type: functional; settings: HCT-116, po, 672 h, read-out: TGI
Method in brief: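 Male BALB/c athymic nude mice, 5 weeks old, 16−18 g, given 0.2 mL of 5 × 10⁷ cells/mL HCT-116 in right armpit. At about 100 mm³, randomized to groups of five; intragastric dosing twice daily for 4 weeks. Tumor volume and body weight every 3 days; tumors weighed after sacrifice; organs HE-stained.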

HCT-116 [6] = experiment: Inhibition of cell stemness in human HCT116 cells assessed as reduction in size of tumor spheres at 5 uM after 10 days by microscopic analysis; assay type: functional, cell-based; settings: time 10.0 day
Method in brief: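 Sorted ALDH⁺ HCT-116 cells, 800/well, in serum-free DMEM with B27 (1:50), EGF 20 ng/mL, β-FGF 10 ng/mL; co-incubated with compound (5 μM) or DMSO vehicle for 10 days; sphere number, diameter and morphology scored from microscopy images; mean ± SD, n = 3.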

HCT-116 [7] = experiment: Induction of apoptosis in human HCT116 cells assessed as necrotic cells at 20 uM after 24 hrs by annexin V-FITC/propidium iodide staining based flow cytometry (reference value: 5.6%); assay type: functional
HCT-116 [8] = experiment: Induction of apoptosis in human HCT116 cells assessed as down regulation of pro-caspase 3 level at 20 uM incubated for 24 hrs by Western blot analysis; assay type: functional, cell-based
Method in brief: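 HCT-116 cells at 2 × 10⁵ cells/mL in DMEM/10% FBS, grown 12 h at 37 °C, then treated 24 h (vehicle DMSO). Lysates quantified by BCA, run on 10% SDS-PAGE, PVDF transfer, blocked in 5% milk/TBST, primary antibodies 4 °C overnight, HRP secondary 2 h, chemiluminescent detection; normalized to β-actin, n = 3.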

HCT-116 [9] = experiment: Inhibition of cell invasion in human HCT-116 cells at 5 uM after 24 hrs by crystal violet staining based inverted microscopic analysis; assay type: functional
Method in brief: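 Transwell chambers ([…]); 1 × 10⁵ HCT-116 cells in serum-free medium in upper compartment, DMEM + 10% FBS as chemoattractant below; treated 24 h (vehicle DMSO); non-invading cells swabbed off, lower-surface cells crystal violet stained 30 min, counted by inverted microscope; mean ± SD, n = 3.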

HCT-116 [10] = experiment: Induction of cell cycle arrest in human HCT116 cells assessed as accumulation at S phase at 20 uM after 24 hrs by propidium iodide-staining based flow cytometry (reference value: 36.43%); assay type: functional
HCT-116 [11] = experiment: Induction of apoptosis in human HCT116 cells assessed as early apoptotic cells at 20 uM after 24 hrs by annexin V-FITC/propidium iodide staining based flow cytometry (reference value: 1%); assay type: functional
[12] = AUC(0 to t) in Sprague-Dawley rat at 25 mg/kg, po measured up to 48 hrs by LC-MS/MS analysis; assay type: ADME, organism-based; design: route oral, dose 25 mg/kg, time <=48; settings: in vivo; method in brief: as §1
HCT-116 [13] = experiment: Effect on Wnt/beta-Catenin signaling in human HCT116 cells assessed as reduction in S100A4 mRNA level at 20 uM after 24 hrs by RT-qPCR analysis; assay type: functional, cell-based
Method in brief: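 HCT-116 cells treated 24 h; total RNA by TRIZOL, one-step RT-qPCR: 55 °C 10 min, 95 °C 1 min, then 39 cycles of 95 °C 10 s and 60 °C 30 s, with melting-curve and no-template controls. β-Actin as internal standard; relative expression by 2^−ΔΔCt, mean ± SD (n = 3).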

For `O=C(NCCO)c1ccc2c(c1)nc(Nc1cccc(Cl)c1)c1ccncc12`, the Activity (HCT-116 [1]) was 18%, the half-life [2] was 6.67 h and the solubility thermodynamic [3] was 0.89 µg/mL (≈ 2.27 µM). The Activity [4] was 45.2%, the inhibition in vivo at 90 mg/kg (HCT-116 [5]) was 69% and the inhibition (HCT-116 [6]) was “Active”. The Activity (HCT-116 [7]) was 8.7%, the Activity (HCT-116 [8]) was “Active” and the Activity (HCT-116 [9]) was “Active”. It also gave an Activity (HCT-116 [10]) of 5.36%, an Activity (HCT-116 [11]) of 22.5% and an AUC(0-t) at 48 h [12] of 40500 ng·h/mL. For the same compound, the Activity (HCT-116 [13]) was “Active”.
